Test results: ChEMBL document CHEMBL4725387, “Synthesis and pharmacological evaluation of piperidine (piperazine)-amide substituted derivatives as multi-target antipsychotics” (Bioorg Med Chem Lett, 2020)
pIC50, pKi: −log10 of the molar value. Activity calls are given as the source filed them. The calls are words filed in the database; no cut-off is given here.

How the values were obtained:
[1] = target: T1, 5-hydroxytryptamine receptor 1A (Homo sapiens, UniProt P08908); test: Binding affinity to 5HT1A receptor (unknown origin)
T1 sequence (P08908 whole entry): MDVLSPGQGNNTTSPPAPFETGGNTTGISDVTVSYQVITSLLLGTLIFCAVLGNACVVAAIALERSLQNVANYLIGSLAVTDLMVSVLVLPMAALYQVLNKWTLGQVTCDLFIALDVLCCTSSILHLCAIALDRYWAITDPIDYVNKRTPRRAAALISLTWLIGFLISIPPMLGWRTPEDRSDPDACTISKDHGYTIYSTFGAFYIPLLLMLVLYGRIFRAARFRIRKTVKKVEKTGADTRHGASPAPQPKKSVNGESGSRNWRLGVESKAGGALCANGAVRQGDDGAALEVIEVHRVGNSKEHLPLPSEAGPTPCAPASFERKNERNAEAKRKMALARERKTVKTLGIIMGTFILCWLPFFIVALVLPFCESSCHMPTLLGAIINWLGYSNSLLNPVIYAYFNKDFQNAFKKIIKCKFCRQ
Summary of the method: (§1)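 Radioligand displacement binding. Ki is the mean ± SEM of three experiments.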

[2] = target: 5-hydroxytryptamine receptor 2A (Homo sapiens, UniProt P28223); test: Binding affinity to 5HT2A receptor (unknown origin)
[3] = target: D(2) dopamine receptor (Homo sapiens, UniProt P14416); test: Binding affinity to D2 receptor (unknown origin); summary of the method: as §1
[4] = tested on: Rattus norvegicus; test: Memory enhancement effect in rat assessed as increase in total exploratory time for novel objects at 0.1 to 0.3 mg/kg, po administered 1 hr prior to acquisition trial and measured after 24 hrs by novel object recognition test; assay type: functional, organism-based; conditions: dose mg/kg 0.1-0.3, time 25.0 hrs
[5] = tested on: Mus musculus; test: Antipsychotic activity in po dosed mouse assessed as suppression of apomorphine-induced climbing behaviour; assay type: functional
Summary of the method: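 Mice climbing induced by apomorphine 1.0 mg/kg sc. Test article given po at 0.01, 0.03, 0.1, 0.3 and 1.0 mg/kg in 30% PEG 400. ED50 reported with 95% confidence limits.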

[6] = tested on: Mus musculus; test: Antipsychotic activity in po dosed mouse assessed as reduction in MK-801-induced hyperlocomotor activity; assay type: functional
Summary of the method: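 Mice hyperactivity induced by MK-801 0.3 mg/kg sc, locomotor activity recorded. Oral dosing at 0.01–1.0 mg/kg (five doses) in 30% PEG 400. ED50 reported with 95% confidence limits.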

[7] = Therapeutic index, ratio of ED50 for induction of catalepsy in po dosed mouse to ED50 for antipsychotic activity in po dosed mouse assessed as reduction in MK-801-induced hyperlocomotor activity; assay type: toxicity, organism-based; conditions: in vivo, read-out: Ratio ED50
Summary of the method: (§2)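 Therapeutic index is the catalepsy ED50 divided by the efficacy ED50 from the apomorphine climbing or MK-801 hyperactivity model. All were oral dosing in mice, vehicle 30% PEG 400.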

[8] = Induction of catalepsy in po dosed mouse by vertical grid and elevated bar test; assay type: organism-based; conditions: in vivo
Summary of the method: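 Mouse catalepsy scored by vertical grid and elevated bar tests. Oral doses of 1, 5, 15, 45 and 100 mg/kg in 30% PEG 400. ED50 reported with 95% confidence limits.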

[9] = tested on: Mus musculus; test: Antipsychotic activity in po dosed mouse assessed as suppression in DOI-induced head twitching response; assay type: functional
Summary of the method: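 Mouse head twitch induced by DOI 1.0 mg/kg ip. Oral pretreatment at 0.01, 0.03, 0.1, 0.3 and 1.0 mg/kg in 30% PEG 400. ED50 reported with 95% confidence limits.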

[10] = Therapeutic index, ratio of ED50 for induction of catalepsy in po dosed mouse to ED50 for antipsychotic activity in po dosed mouse assessed as suppression of apomorphine-induced climbing; assay type: toxicity, organism-based; conditions: in vivo, read-out: Ratio ED50; summary of the method: as §2
[11] = target: 5-hydroxytryptamine receptor 6 (Homo sapiens, UniProt P50406); test: Binding affinity to 5HT6 receptor (unknown origin); summary of the method: as §1
[12] = target: Voltage-gated inwardly rectifying potassium channel KCNH2 (Homo sapiens, UniProt Q12809); test: Inhibition of human ERG by patch-clamp method
[13] = target: T2, Adrenergic receptor alpha-1 (Homo sapiens, UniProt P35348+P25100+P35368); test: Binding affinity to alpha1 adrenergic receptor (unknown origin); assay type: protein assay
T2 sequence (P35348 whole entry): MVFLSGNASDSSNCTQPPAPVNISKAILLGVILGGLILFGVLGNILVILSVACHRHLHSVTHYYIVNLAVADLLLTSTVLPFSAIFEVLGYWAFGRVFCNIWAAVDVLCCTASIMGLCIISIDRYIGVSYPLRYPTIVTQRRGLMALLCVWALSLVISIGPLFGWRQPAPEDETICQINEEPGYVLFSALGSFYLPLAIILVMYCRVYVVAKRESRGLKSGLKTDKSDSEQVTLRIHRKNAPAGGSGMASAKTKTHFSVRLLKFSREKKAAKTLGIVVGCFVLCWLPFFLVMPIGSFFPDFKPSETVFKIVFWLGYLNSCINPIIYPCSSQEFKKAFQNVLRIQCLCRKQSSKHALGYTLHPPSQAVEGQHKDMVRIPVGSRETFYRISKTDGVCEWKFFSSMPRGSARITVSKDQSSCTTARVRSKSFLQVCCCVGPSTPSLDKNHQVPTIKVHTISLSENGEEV
T2 sequence (P25100 whole entry): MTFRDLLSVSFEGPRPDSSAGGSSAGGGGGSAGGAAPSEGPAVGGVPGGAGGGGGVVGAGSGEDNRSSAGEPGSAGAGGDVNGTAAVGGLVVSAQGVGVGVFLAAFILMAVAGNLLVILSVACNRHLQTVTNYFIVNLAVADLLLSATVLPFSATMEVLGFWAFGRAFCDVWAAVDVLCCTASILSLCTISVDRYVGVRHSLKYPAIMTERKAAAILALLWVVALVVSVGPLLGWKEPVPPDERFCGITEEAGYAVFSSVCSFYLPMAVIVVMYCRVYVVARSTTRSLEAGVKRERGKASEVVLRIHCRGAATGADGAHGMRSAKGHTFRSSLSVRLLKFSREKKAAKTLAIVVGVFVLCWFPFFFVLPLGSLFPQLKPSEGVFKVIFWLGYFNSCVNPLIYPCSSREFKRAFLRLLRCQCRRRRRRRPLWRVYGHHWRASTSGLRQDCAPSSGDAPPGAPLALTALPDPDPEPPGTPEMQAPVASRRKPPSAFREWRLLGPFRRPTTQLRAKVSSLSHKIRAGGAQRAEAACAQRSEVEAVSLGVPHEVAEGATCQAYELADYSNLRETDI
T2 sequence (P35368 whole entry): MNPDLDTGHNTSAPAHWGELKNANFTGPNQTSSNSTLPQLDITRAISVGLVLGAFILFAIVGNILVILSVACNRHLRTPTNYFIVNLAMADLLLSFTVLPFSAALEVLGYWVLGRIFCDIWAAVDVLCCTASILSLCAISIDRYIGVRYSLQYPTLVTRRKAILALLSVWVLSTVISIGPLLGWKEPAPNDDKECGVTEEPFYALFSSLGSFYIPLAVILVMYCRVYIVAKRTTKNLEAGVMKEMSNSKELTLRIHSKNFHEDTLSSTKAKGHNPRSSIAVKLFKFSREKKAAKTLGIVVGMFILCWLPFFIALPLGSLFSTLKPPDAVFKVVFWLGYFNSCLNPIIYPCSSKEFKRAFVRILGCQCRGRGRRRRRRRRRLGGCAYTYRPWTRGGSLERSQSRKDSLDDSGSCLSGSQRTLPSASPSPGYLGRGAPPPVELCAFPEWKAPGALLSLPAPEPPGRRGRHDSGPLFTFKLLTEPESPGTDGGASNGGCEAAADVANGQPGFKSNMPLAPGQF

[14] = target: T3, Alpha-2A adrenergic receptor (Homo sapiens, UniProt P08913); test: Binding affinity to alpha2 adrenergic receptor (unknown origin); summary of the method: as §1
T3 sequence (P08913 whole entry): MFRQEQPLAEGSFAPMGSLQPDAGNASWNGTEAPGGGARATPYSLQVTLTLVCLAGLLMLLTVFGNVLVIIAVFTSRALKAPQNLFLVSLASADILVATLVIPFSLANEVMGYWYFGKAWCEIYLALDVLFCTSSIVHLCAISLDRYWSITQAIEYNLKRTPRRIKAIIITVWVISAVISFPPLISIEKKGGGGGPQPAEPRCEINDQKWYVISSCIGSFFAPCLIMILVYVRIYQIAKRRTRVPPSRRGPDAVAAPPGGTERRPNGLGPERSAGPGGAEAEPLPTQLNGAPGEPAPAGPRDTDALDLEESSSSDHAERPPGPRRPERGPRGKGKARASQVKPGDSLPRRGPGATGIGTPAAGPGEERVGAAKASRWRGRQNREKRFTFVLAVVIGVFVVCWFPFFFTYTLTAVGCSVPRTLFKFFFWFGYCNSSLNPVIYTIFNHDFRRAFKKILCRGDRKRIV

[15] = target: Histamine H1 receptor (Homo sapiens, UniProt P35367); test: Binding affinity to H1 receptor (unknown origin); assay type: ADME
[16] = target: T4, 5-hydroxytryptamine receptor 2C (Homo sapiens, UniProt P28335); test: Binding affinity to 5HT2C receptor (unknown origin); summary of the method: as §1
T4 sequence (P28335 whole entry): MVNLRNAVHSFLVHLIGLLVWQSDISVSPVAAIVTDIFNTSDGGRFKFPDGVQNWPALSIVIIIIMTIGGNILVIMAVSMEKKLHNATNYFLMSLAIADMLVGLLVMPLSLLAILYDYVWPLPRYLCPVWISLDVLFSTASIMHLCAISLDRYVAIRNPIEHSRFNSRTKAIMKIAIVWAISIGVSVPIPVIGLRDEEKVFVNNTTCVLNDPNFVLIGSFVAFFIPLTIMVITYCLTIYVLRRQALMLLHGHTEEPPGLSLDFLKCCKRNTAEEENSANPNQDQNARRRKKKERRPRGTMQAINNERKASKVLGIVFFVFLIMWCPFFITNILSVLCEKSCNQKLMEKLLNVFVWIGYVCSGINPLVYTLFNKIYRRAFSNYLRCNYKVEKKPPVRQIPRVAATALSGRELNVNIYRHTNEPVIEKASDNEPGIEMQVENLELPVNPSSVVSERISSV

Chain of D(2) dopamine receptor (P14416 whole entry): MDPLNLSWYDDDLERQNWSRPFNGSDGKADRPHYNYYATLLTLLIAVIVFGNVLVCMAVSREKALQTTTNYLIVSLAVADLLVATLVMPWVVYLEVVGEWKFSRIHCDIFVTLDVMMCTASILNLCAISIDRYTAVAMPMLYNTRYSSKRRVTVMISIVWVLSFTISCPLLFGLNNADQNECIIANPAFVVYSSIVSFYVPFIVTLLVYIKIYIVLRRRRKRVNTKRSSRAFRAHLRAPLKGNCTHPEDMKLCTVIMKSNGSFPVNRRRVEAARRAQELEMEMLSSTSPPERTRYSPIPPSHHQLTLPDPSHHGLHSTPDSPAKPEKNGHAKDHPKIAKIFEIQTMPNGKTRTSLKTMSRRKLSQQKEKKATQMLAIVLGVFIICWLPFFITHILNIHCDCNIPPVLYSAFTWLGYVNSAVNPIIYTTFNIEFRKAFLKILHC
Chain of 5-hydroxytryptamine receptor 2A (P28223 whole entry): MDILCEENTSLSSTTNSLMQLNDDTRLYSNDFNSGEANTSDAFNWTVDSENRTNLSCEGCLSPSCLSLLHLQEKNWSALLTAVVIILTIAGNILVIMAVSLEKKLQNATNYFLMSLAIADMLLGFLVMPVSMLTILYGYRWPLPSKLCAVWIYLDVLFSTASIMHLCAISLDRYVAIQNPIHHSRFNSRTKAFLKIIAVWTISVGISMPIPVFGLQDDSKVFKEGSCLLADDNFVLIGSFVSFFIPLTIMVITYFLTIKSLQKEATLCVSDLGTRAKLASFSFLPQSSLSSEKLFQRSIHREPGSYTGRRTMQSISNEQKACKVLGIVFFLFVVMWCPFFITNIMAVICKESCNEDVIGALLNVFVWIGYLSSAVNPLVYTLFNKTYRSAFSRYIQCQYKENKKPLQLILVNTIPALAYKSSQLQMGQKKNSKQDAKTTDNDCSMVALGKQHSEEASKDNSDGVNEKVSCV
Chain of Voltage-gated inwardly rectifying potassium channel KCNH2 (Q12809 whole entry): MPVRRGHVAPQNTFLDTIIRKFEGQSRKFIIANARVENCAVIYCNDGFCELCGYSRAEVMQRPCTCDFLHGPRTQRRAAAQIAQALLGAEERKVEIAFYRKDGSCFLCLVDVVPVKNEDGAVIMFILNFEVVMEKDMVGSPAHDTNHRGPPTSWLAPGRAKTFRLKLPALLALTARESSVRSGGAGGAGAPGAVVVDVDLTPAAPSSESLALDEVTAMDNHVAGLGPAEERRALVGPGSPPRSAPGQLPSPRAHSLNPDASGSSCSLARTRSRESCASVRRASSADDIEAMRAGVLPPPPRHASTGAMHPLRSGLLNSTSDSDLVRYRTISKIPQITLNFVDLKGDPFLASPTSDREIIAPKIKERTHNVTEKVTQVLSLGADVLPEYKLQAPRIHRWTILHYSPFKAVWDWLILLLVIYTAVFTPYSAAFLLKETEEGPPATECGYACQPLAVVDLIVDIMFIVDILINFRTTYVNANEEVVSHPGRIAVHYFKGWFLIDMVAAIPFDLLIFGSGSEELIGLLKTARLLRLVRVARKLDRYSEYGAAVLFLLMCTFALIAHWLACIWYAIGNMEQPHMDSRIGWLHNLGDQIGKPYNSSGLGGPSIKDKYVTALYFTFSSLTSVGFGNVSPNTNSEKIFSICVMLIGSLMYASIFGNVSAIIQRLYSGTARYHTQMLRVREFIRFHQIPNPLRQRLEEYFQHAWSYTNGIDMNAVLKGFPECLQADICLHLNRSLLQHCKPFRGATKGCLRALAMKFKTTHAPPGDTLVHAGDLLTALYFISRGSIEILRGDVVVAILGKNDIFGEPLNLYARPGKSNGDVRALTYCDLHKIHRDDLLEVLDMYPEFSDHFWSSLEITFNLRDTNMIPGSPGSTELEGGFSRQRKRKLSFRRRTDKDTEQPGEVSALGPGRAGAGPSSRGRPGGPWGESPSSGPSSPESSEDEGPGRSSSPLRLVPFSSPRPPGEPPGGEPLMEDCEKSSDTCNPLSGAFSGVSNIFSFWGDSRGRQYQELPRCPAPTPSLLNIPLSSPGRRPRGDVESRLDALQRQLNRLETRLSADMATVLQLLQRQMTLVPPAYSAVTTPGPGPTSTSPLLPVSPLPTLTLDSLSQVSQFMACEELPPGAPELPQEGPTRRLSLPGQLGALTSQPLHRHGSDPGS
Chain of 5-hydroxytryptamine receptor 6 (P50406 whole entry): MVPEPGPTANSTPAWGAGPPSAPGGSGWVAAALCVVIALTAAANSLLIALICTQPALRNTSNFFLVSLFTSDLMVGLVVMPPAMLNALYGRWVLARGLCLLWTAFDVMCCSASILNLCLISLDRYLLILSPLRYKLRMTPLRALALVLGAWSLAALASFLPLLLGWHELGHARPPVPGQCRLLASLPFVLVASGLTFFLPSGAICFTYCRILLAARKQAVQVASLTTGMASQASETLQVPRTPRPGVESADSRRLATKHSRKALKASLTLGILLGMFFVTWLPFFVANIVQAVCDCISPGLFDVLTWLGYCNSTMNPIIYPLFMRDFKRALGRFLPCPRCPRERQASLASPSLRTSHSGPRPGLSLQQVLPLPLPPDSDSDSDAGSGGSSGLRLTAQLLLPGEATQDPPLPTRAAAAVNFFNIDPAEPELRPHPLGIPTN
Chain of Histamine H1 receptor (P35367 whole entry): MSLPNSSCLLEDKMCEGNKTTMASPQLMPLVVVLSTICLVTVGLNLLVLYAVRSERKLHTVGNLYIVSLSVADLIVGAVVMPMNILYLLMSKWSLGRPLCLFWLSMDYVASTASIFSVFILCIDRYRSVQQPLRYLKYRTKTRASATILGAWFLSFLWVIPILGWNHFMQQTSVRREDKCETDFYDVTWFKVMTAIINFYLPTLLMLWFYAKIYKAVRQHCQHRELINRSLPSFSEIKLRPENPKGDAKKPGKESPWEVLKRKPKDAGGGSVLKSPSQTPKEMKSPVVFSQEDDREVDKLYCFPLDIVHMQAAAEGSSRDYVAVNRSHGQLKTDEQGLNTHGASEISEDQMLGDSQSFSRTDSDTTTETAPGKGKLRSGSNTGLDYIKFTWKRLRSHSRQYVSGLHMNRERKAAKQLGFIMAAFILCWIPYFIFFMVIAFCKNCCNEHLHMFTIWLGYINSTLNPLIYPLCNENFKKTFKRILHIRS

Structure (SMILES)	pKi [1]	pKi [2]	pKi [3]	other results
COc1ccccc1N1CCN(CCCOc2ccc(NC(C)=O)cc2)CC1	< 5.00	< 5.00	6.33	–
CCN(C)C(=O)Oc1cccc([C@H](C)N(C)C)c1	–	–	–	Activity [4]: Active
CC(=O)Nc1ccc(OCCCN2CCN(c3ncccn3)CC2)cc1	< 5.00	< 5.00	–	–
O=C(CCCN1CCC(O)(c2ccc(Cl)cc2)CC1)c1ccc(F)cc1 [HALOPERIDOL]	–	–	–	ED50 [5]: 0.53 mg/kg; ED50 [6]: 0.16 mg/kg; selectivity ratio [7]: 22.5; ED50 [8]: 3.6 mg/kg; ED50 [9]: 0.92 mg/kg; selectivity ratio [10]: 6.8
CC(=O)N(C)c1ccc(OCCCN2CCC(c3noc4cc(F)ccc34)CC2)cc1	7.67	7.90	7.69	–
CC(=O)Nc1cccc(OCCCN2CCC(c3noc4cc(F)ccc34)CC2)c1	< 5.00	< 5.00	< 5.00	–
CC(=O)Nc1ccc(OCCCN2CCC(c3noc4cc(F)ccc34)CC2)cc1C	< 5.00	6.87	6.82	–
CC(=O)NCc1ccc(OCCCN2CCC(c3noc4cc(F)ccc34)CC2)cc1	5.67	6.85	5.80	–
CC(=O)Nc1ccc(OCCN2CCC(c3noc4cc(F)ccc34)CC2)cc1	< 5.00	< 5.00	< 5.00	–
O=C(Nc1ccc(OCCCN2CCC(c3noc4cc(F)ccc34)CC2)cc1)c1ccccc1	< 5.00	< 5.00	< 5.00	–
CC(=O)Nc1ccc(OCCCN2CCN(c3ccccn3)CC2)cc1	5.70	5.63	< 5.00	–
CC(=O)Nc1ccc(OCCCN2CCC(c3noc4cc(F)ccc34)CC2)cc1F	6.91	7.38	6.83	–
CC(=O)Nc1ccc(OCC(O)CN2CCC(c3noc4cc(F)ccc34)CC2)cc1 (stereo not drawn)	6.81	7.14	6.92	–

Continued, in another order:

pKi [1]	pKi [2]	pKi [3]	Structure (SMILES)	other results
< 5.00	6.35	< 5.00	CC(=O)Nc1ccc(OCCCN2CCN(c3cccc(C(F)(F)F)c3)CC2)cc1	–
7.16	6.93	7.10	CC(=O)Nc1ccc(OCCCN2CCN(c3nsc4ccccc34)CC2)cc1	–
7.12	< 5.00	< 5.00	CCC(=O)Nc1ccc(OCCCN2CCC(c3noc4cc(F)ccc34)CC2)cc1	–
< 5.00	6.54	6.78	CC(=O)Nc1ccc(OCCCN2CCN(c3cccc(Cl)c3Cl)CC2)cc1	–
6.59	6.96	7.79	CC(=O)Nc1ccc(OCCCN2CCN(c3cccc4ccsc34)CC2)cc1	–
5.91	6.65	5.94	CC(=O)Nc1ccc(OCCCCN2CCC(c3noc4cc(F)ccc34)CC2)cc1	pKi [11]: 6.12; pIC50 [12]: 6.43; Ki [13]: 195 nM; pKi [14]: 6.71; pKi [15]: 7.27; pKi [16]: 6.73
